pIC50: −log10 of the molar value.
Columns and labels:
[1] = target: T1, Bifunctional epoxide hydrolase 2 (Mus musculus, UniProt P34914); assay: Inhibition of mouse recombinant soluble Epoxide hydrolase
T1 sequence (P34914 whole entry): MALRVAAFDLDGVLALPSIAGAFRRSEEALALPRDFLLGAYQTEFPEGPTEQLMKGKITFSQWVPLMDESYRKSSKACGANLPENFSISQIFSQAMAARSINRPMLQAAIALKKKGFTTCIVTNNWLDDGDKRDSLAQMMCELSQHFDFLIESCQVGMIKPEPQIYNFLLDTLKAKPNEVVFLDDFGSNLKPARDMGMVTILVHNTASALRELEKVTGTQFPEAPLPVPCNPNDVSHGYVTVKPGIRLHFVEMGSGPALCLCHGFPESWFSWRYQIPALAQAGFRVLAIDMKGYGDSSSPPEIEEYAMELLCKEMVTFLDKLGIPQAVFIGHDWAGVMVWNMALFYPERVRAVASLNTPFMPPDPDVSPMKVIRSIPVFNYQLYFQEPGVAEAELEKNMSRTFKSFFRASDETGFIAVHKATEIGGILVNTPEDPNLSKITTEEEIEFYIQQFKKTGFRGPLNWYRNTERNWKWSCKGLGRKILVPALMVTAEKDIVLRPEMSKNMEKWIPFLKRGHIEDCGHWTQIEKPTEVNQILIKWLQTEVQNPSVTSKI

[2] = Solubility in sodium phosphate buffer at pH 7.4; type: physicochemical
Method in brief: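 Solubility measured in sodium phosphate buffer, 100 mM, pH 7.4, following a previously described procedure.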

[3] = target: T2, Bifunctional epoxide hydrolase 2 (Homo sapiens, UniProt P34913); assay: Inhibition of human recombinant soluble Epoxide hydrolase
T2 sequence (P34913 whole entry): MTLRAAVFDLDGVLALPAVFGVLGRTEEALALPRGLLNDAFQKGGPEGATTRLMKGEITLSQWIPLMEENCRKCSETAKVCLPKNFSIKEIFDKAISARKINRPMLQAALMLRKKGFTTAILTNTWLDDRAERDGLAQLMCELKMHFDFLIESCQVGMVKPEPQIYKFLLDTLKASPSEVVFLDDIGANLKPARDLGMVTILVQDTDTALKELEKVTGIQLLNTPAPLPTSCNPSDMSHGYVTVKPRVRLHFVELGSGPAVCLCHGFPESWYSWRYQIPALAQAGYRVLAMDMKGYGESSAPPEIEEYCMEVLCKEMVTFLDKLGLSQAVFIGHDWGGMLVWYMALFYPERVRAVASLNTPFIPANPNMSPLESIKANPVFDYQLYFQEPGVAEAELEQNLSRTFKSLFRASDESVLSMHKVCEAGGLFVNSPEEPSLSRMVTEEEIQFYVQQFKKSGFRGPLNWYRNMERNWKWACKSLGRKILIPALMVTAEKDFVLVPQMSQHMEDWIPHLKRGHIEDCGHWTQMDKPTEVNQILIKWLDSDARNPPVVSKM

Compound | pIC50 [1] | solubility [2] [µM] | pIC50 [3]
O=C(CCCNC(=O)NC12CC3CC(CC(C3)C1)C2)N[C@@H](Cc1cnc[nH]1)C(=O)O | 7.30 | > 500 | –
O=C(CCCCCNC(=O)NC1CCCCC1)N[C@@H](Cc1ccccc1)C(=O)N[C@@H](CO)C(=O)O | – | > 500 | 5.62
O=C(CCCCCNC(=O)NC12CC3CC(CC(C3)C1)C2)N[C@@H](Cc1cnc[nH]1)C(=O)O | – | > 500 | < 4.00
O=C(CCCCCNC(=O)NC1CCCCC1)N[C@@H](Cc1ccccc1)C(=O)N[C@@H](Cc1ccccc1)C(=O)O | – | > 500 | 7.00
CC(C)[C@H](NC(=O)CCCNC(=O)NC12CC3CC(CC(C3)C1)C2)C(=O)O | 4.52 | > 500 | –
O=C(O)CC[C@H](NC(=O)CCCNC(=O)NC12CC3CC(CC(C3)C1)C2)C(=O)O | < 4.00 | > 500 | –
O=C(O)CNC(=O)CCCNC(=O)NC12CC3CC(CC(C3)C1)C2 | < 4.00 | > 500 | –
CSCC[C@H](NC(=O)[C@H](Cc1ccccc1)NC(=O)CCCCCNC(=O)NC1CCCCC1)C(=O)O | – | > 500 | 6.06
C[C@H](NC(=O)CCCCCNC(=O)NC12CC3CC(CC(C3)C1)C2)C(=O)O | – | > 500 | < 4.00
O=C(CCCCCNC(=O)NC1CCCCC1)N[C@@H](Cc1ccccc1)C(=O)N[C@@H](Cc1cnc[nH]1)C(=O)O | – | > 500 | 5.26
N=C(N)NCCC[C@H](NC(=O)CCCNC(=O)NC12CC3CC(CC(C3)C1)C2)C(=O)O | 4.80 | > 500 | –
O=C(CCCCCNC(=O)NC12CC3CC(CC(C3)C1)C2)N[C@@H](Cc1ccc(O)cc1)C(=O)O | – | > 500 | 4.10
N=C(N)NCCC[C@H](NC(=O)[C@H](Cc1ccccc1)NC(=O)CCCCCNC(=O)NC1CCCCC1)C(=O)O | – | > 500 | 5.68
O=C(O)CCCCCNC(=O)NC12CC3CC(CC(C3)C1)C2 | – | – | < 4.00
O=C(CCCCCNC(=O)NC1CCCCC1)N[C@@H](Cc1ccccc1)C(=O)N[C@@H](Cc1ccc(O)cc1)C(=O)O | – | > 500 | 6.64
N=C(N)NCCC[C@H](NC(=O)CCCCCNC(=O)NC12CC3CC(CC(C3)C1)C2)C(=O)O | – | > 500 | < 4.00
CC(C)C[C@H](NC(=O)CCCCCNC(=O)NC12CC3CC(CC(C3)C1)C2)C(=O)O | – | > 500 | < 4.00
CC(C)[C@H](NC(=O)[C@H](Cc1ccccc1)NC(=O)CCCCCNC(=O)NC1CCCCC1)C(=O)O | – | > 500 | 7.00
CC[C@H](C)[C@H](NC(=O)[C@H](Cc1ccccc1)NC(=O)CCCCCNC(=O)NC1CCCCC1)C(=O)O | – | > 500 | 6.89
CC(O)[C@H](NC(=O)CCCCCNC(=O)NC12CC3CC(CC(C3)C1)C2)C(=O)O (some centres undefined) | – | > 500 | < 4.00

Compound | pIC50 [1] | solubility [2] [µM] | pIC50 [3]
NC(N)=NCCC[C@H](NC(=O)CCCCCNC(=O)NC1CCCCC1)C(=O)O | 6.64 | > 500 | < 4.00
COC(=O)CCCCCNC(=O)NC1CCCCC1 | 6.96 | – | 5.49
O=C(O)CC[C@H](NC(=O)CCCCCNC(=O)NC12CC3CC(CC(C3)C1)C2)C(=O)O | – | > 500 | < 4.00
O=C(NCCCC(=O)N1CCC[C@H]1C(=O)O)NC12CC3CC(CC(C3)C1)C2 | 4.09 | > 500 | –
O=C(O)CC[C@H](NC(=O)[C@H](Cc1ccccc1)NC(=O)CCCCCNC(=O)NC1CCCCC1)C(=O)O | – | > 500 | < 4.00
O=C(CCCCCNC(=O)NC12CC3CC(CC(C3)C1)C2)N[C@@H](CO)C(=O)O | – | > 500 | < 4.00
O=C(CCCNC(=O)NC12CC3CC(CC(C3)C1)C2)N[C@@H](Cc1c[nH]c2ccccc12)C(=O)O | 5.08 | > 500 | –
CC(C)[C@H](NC(=O)CCCCCNC(=O)NC12CC3CC(CC(C3)C1)C2)C(=O)O | – | > 500 | 4.26
O=C(CCCCCNC(=O)NC12CC3CC(CC(C3)C1)C2)N[C@@H](Cc1ccccc1)C(=O)O | – | > 500 | 5.57
O=C(CCCNC(=O)NC12CC3CC(CC(C3)C1)C2)N[C@@H](CO)C(=O)O | 4.33 | – | –
O=C(CCCCCNC(=O)NC1CCCCC1)N[C@@H](Cc1ccccc1)C(=O)N[C@@H](Cc1c[nH]c2ccccc12)C(=O)O | – | > 500 | 7.00
CCC(C)[C@H](NC(=O)CCCNC(=O)NC12CC3CC(CC(C3)C1)C2)C(=O)O (some centres undefined) | 5.89 | > 500 | –
O=C(O)C[C@H](NC(=O)CCCNC(=O)NC12CC3CC(CC(C3)C1)C2)C(=O)O | < 4.00 | > 500 | –
O=C(O)CCCNC(=O)NC12CC3CC(CC(C3)C1)C2 | < 4.00 | > 500 | –
CSCC[C@H](NC(=O)CCCCCNC(=O)NC12CC3CC(CC(C3)C1)C2)C(=O)O | – | > 500 | < 4.00
CSCC[C@H](NC(=O)CCCNC(=O)NC12CC3CC(CC(C3)C1)C2)C(=O)O | 5.32 | > 500 | –
O=C(O)CCCCCNC(=O)NC1CCCCC1 | 4.62 | – | < 4.00
O=C(CCCNC(=O)NC12CC3CC(CC(C3)C1)C2)N[C@@H](Cc1ccccc1)C(=O)O | 6.10 | > 500 | –
CC(C)C[C@H](NC(=O)[C@H](Cc1ccccc1)NC(=O)CCCCCNC(=O)NC1CCCCC1)C(=O)O | – | > 500 | 6.06
O=C(CCCCCNC(=O)NC1CCCCC1)N[C@@H](Cc1ccccc1)C(=O)O (stereo in doubt; form 1) | 6.82 | – | 5.57

Further lines, results first:

pIC50 [1] | solubility [2] [µM] | pIC50 [3] | Compound
– | > 500 | 7.00 | O=C(CCCCCNC(=O)NC1CCCCC1)N[C@@H](Cc1ccccc1)C(=O)N1CCC[C@H]1C(=O)O
– | > 500 | < 4.00 | CCC(C)[C@H](NC(=O)CCCCCNC(=O)NC12CC3CC(CC(C3)C1)C2)C(=O)O (some centres undefined)
6.25 | > 500 | 4.39 | CC(C)[C@H](NC(=O)CCCCCNC(=O)NC1CCCCC1)C(=O)O
– | > 500 | < 4.00 | O=C(NCCCCCC(=O)N1CCC[C@H]1C(=O)O)NC12CC3CC(CC(C3)C1)C2
5.85 | > 500 | 4.77 | CC(C)[C@H](NC(=O)CCCNC(=O)NC1CCCCC1)C(=O)O
– | > 500 | 6.59 | C[C@H](NC(=O)[C@H](Cc1ccccc1)NC(=O)CCCCCNC(=O)NC1CCCCC1)C(=O)O
– | – | 5.74 | COC(=O)CCCCCNC(=O)NC12CC3CC(CC(C3)C1)C2
– | > 500 | 5.82 | O=C(O)CNC(=O)[C@H](Cc1ccccc1)NC(=O)CCCCCNC(=O)NC1CCCCC1
– | > 500 | < 4.00 | O=C(O)C[C@H](NC(=O)[C@H](Cc1ccccc1)NC(=O)CCCCCNC(=O)NC1CCCCC1)C(=O)O
7.22 | > 500 | < 4.00 | O=C(CCCCCNC(=O)NC1CCCCC1)N[C@@H](Cc1cnc[nH]1)C(=O)O
5.72 | – | 4.44 | O=C(O)CCCNC(=O)NC1CCCCC1
– | > 500 | < 4.00 | O=C(O)CNC(=O)CCCCCNC(=O)NC12CC3CC(CC(C3)C1)C2
4.74 | > 500 | – | O=C(CCCNC(=O)NC12CC3CC(CC(C3)C1)C2)N[C@@H](Cc1ccc(O)cc1)C(=O)O
– | > 500 | 4.39 | O=C(CCCCCNC(=O)NC12CC3CC(CC(C3)C1)C2)N[C@@H](Cc1c[nH]c2ccccc12)C(=O)O
4.82 | > 500 | – | CC(C)C[C@H](NC(=O)CCCNC(=O)NC12CC3CC(CC(C3)C1)C2)C(=O)O
– | > 500 | < 4.00 | O=C(O)C[C@H](NC(=O)CCCCCNC(=O)NC12CC3CC(CC(C3)C1)C2)C(=O)O
4.29 | > 500 | < 4.00 | O=C(O)CC[C@H](NC(=O)CCCCCNC(=O)NC1CCCCC1)C(=O)O
< 4.00 | > 500 | – | C[C@H](NC(=O)CCCNC(=O)NC12CC3CC(CC(C3)C1)C2)C(=O)O
– | > 500 | 5.89 | C[C@H](O)[C@H](NC(=O)[C@H](Cc1ccccc1)NC(=O)CCCCCNC(=O)NC1CCCCC1)C(=O)O
< 4.00 | – | < 4.00 | O=C(O)CNC(=O)NC1CCCCC1
– | > 500 | 6.00 | O=C(CCCCCNC(=O)NC1CCCCC1)N[C@@H](Cc1ccccc1)C(=O)O (stereo in doubt; form 2)

— ChEMBL document CHEMBL1137287, “Peptidyl-urea based inhibitors of soluble epoxide hydrolases” (Bioorg Med Chem Lett, 2006)
